Screens deposited in PubChem BioAssay by Broad Institute.
A selection: hits, their analogues and other compounds. The true share with any hit is near 3.3%.
FGF22 binding = shifts melting point of recombinant human FGF22; recombinant FGF22 thermal shift, SYPRO orange fluorescence; percent of sucrose octasulfate shift, DMSO zero; Q9HCT0; AID 651658; 340,000 tested, 1.5% active; activity (Tm shift, normalised), % at 9.99 µM;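 active means mean Tm shift, scaled 0 neutral to 100 positive control, at about 1.3% or above, every replicate too, limit read from the data; inconclusive means no clear call, values can overlap the other calls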
PglD DTNB = PglD (C. jejuni) enzyme inhibition. purified PglD enzyme, DTNB colorimetric CoA detection. inhibition, % at 12.5 µM. 360,000 tested, 0.098% active. AID 602405; in the data active means inhibition above about 16%, passing the limit was not always enough; inconclusive means no clear call, values can overlap the other calls
Xi reactivation = reactivates the inactive X chromosome in mouse fibroblasts; XiGFP mouse fibroblasts, % GFP-positive cells imaging, 3 d; cells co-treated with 5-aza-dC sensitizer; scaled so ellipticine positive control = 100%; activation, % at 7.58 µM; 360,000 tested, 0.055% active; AID 743238;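 active means mean normalized replicate activation at least 10% and every replicate at or above 10%; inconclusive means only one of the two criteria met; inactive means mean below 10% and not all replicates reach 10%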;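 further: 0% = median of on-plate neutral control wells and 100% = ellipticine 6 µM median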
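System: SV40-immortalized XiGFP fibroblast cells, line 68-5-11 / Incubation: 3-day compound exposure, then 15 min fixation at room temperature / Compound: single concentration per compound, delivered by pin transfer / Buffer or medium: DMEM plus 5-aza-dC sensitizer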
DENV2 CPE = DENV2-induced cell death inhibition; DENV2-infected cells, cytopathic effect rescue, plate reader; CPE inhibition, % at 9.99 µM; 350,000 tested, 1.7% active; AID 651640; in the data active means CPE inhibition above about 20%, passing the limit was not always enough; inconclusive means no clear call, values can overlap the other calls; tested in BHK-21 cells;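 further: 0% = median of neutral control wells and 100% = median of positive control wells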
Statin myotox sup = protects C2C12 myotubes from simvastatin toxicity. rescue of ATP level, % at 7.49 µM. 330,000 tested, 0.78% active. ATP luminescence, 48 h; scaled: DMSO 0, geranylgeraniol control 100. AID 602340;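 active means mean ATP rescue above about 67%, or every replicate alone reaching that limit, limit read from the data, passing the limit was not always enough; inconclusive means no clear call, values can overlap the other calls; inactive means mean under the limit and some replicate under it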;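 further: myotubes were challenged with 10 µM simvastatin during compound exposure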
E-sel inducer = induces E-selectin expression in human endothelial cells; 260,000 tested, 0.37% active; activation, % at 7.58 µM; HUVEC E-selectin immunofluorescence imaging; normalized: neutral wells 0, TNF-alpha wells 100;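 active means mean E-selectin-positive cell signal at least 10% of the positive control, reached in at least 60% of replicates, without over 20% cell loss; inconclusive means no rule given, readout overlaps actives, possibly toxicity-flagged; inactive means the rest, including those meeting only one limit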
Target sequence (P16581 whole entry, looked up): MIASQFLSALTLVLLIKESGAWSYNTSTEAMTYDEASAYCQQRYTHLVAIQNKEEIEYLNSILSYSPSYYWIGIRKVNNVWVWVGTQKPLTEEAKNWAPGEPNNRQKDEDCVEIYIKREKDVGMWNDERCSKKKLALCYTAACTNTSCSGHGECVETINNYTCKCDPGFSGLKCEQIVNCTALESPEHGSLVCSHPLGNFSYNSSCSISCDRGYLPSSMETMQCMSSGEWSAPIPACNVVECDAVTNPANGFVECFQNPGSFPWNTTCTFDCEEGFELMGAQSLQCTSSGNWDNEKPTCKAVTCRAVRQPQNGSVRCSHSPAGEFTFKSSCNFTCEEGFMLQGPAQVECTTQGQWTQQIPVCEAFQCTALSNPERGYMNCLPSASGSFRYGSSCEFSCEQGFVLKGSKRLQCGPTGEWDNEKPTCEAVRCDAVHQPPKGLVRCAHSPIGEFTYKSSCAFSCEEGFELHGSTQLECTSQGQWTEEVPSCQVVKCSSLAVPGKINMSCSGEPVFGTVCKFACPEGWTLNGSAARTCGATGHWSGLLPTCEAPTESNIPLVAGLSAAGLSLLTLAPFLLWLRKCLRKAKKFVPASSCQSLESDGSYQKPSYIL
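material = human umbilical vein endothelial cells (HUVEC), E-selectin induction | quantity = 3,000 cells/well | medium = EGM-2 growth medium on 0.1% gelatin-coated wells | technique = immunofluorescence imaging | read-out basis = % PE-positive cells | control set = TNF-alpha positive control, DMSO neutral control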
* marks the source's active call; other numbers are inactive results; u = inconclusive; x = not tested or not shown; ! = not active in a repeat.

SMILES | FGF22 binding | PglD DTNB | Xi reactivation | DENV2 CPE | Statin myotox sup | E-sel inducer
COc1ccc2nc3sc(C(=O)NCCN4CCc5ccccc5C4)cc3cc2c1 | 1 | -1 | 0 | 2 | -20 | 4
CC1(C(=O)NNC(=O)c2cccc([N+](=O)[O-])c2)CC1Br (stereo not given) | 0 | 3 | 0 | 15 | 4 | 0
O=S(=O)(c1cccs1)N1CCCCN2[C@@H](CO)[C@@H](c3ccc(-c4ccccc4)cc3)[C@@H]2C1 | 0 | 0 | 0 | -32 | 7 | 0
COc1ccc([C@H]2CC(=O)C=C(c3ccc(Oc4ccccc4)cc3)C2)cc1OC | 0 | 3 | 0 | 2 | 30 | 0
COc1ccc(S(=O)(=O)N(C)C[C@@H]2Oc3ccc(NS(=O)(=O)c4c(C)noc4C)cc3C(=O)N([C@@H](C)CO)C[C@H]2C)cc1 | 0 | 4 | 0 | x | 15 | 189*
C[C@@H]1CN([C@H](C)CO)C(=O)c2cc(-c3cccnc3)cnc2O[C@@H]1CN(C)Cc1ccccc1 | x | x | 1 | x | 7 | 0
C[C@H]1CN([C@@H](C)CO)C(=O)c2cc(NC(=O)CCN3CCOCC3)ccc2O[C@@H]1CN(C)Cc1ccncc1 | 0 | 6 | 0 | -5 | -10 | 362*
Cc1cccn2c(=O)c(C=O)c(N3CCN(C)CC3)nc12 | 0 | -1 | 0 | -1 | 6 | x
CN1CCCN=C1/C=C/c1cccs1 | 0 | 3 | 1 | 74* | 1 | -1
CN1[C@@H]2c3ccc(C4=CCCC4)c(=O)n3C[C@H]1[C@H](CO)[C@H]2C(=O)N1CCCCC1 | 0 | -2 | 0 | -16 | 4 | 0
CO[C@@H]1CN(C)C(=O)c2ccc(NS(C)(=O)=O)cc2OC[C@@H](C)NC[C@H]1C | 0 | -2 | 0 | 0 | -4 | 9
Cc1cccc(NC(=O)COC(=O)c2ccccc2SCC(=O)N2CCCC2)c1 | 28* | 4 | 0 | 6 | x | 0
Cc1ccc(C(=O)Nc2cccc(C(F)(F)F)c2)cc1NC(=O)c1c[nH]c2cc(C(F)(F)F)ccc2c1=O | 44* | 1 | 0 | x | 5 | 0
CCc1ccc(NC(=O)CO/N=C(\C)c2cc3ccccc3o2)cc1 | 44* | x | 0 | -2 | x | x
Cc1noc(C)c1S(=O)(=O)N(C)C[C@H]1OCCCC[C@H](C)Oc2ccc(NC(=O)Nc3ccc(F)cc3)cc2C(=O)N([C@@H](C)CO)C[C@@H]1C | 0 | 42 | 0 | 73* | x | 0
CCNC(=O)[C@H]1[C@H](CO)[C@H]2Cn3c(ccc(/C=C/c4ccccc4)c3=O)[C@@H]1N2C(=O)C1CCCC1 | x | x | 0 | 5 | x | 0
N#Cc1ccc(C(=O)NCC(c2ccco2)N2CCCCC2)cc1 (stereo not given) | x | 0 | x | x | 124* | x
O=C(NCCCn1cccn1)C1CCC(=O)N(Cc2cccc(C(F)(F)F)c2)C1 (stereo not given) | 0 | -5 | 0 | 3 | 2 | x
O=C(NC1CCCC1)C(=O)N(Cc1cccnc1)C(C(=O)NCc1ccco1)c1ccccc1F (stereo not given) | 44* | x | 0 | 6 | x | 2
C[C@@H]1CN([C@@H](C)CO)C(=O)c2cc(NC(=O)C3CCCCC3)ccc2O[C@@H]1CN(C)Cc1ccc2c(c1)OCO2 | 0 | 0 | 0 | -7 | 0 | 0
COC(=O)[C@@H]1[C@H](CCc2ccccc2)NC(=O)N(Cc2ccccc2)[C@@H]1C | 0 | 3 | -1 | 68* | 10 | 0
O=C(NCCOc1ccccc1)C1CCCCC1 | 43* | 5 | 0 | 1 | 4 | 4
COc1cccc(-c2ccc3c(c2)[C@@H]2[C@@H](CCN2C(=O)Nc2ccccc2OC)[C@@H](CO)N3C)c1 | 0 | -1 | 1 | 29* | 20 | -1
C[C@@H]1CN([C@H](C)CO)C(=O)Cc2cc(NS(=O)(=O)c3cn(C)cn3)ccc2O[C@H]1CN(C)Cc1ccc(Cl)c(Cl)c1 | 0 | 18 | 1 | -9 | 26 | x
O=C(COC(=O)c1cccs1)NCC1CCCCC1 | 43* | x | 0 | -3 | x | x
Cc1ccc(SCC(=O)OCC(=O)NCCC2=CCCCC2)cc1 | 0 | 0 | 0 | -1 | 13 | 0
COc1ccc(C#Cc2cnc3c(c2)C(=O)N([C@H](C)CO)C[C@H](C)[C@@H](CN(C)C(=O)Nc2cccc(OC)c2)O3)cc1 | -1 | -4 | 0 | 8 | 112*! | 0
